Reference: ChEMBL document CHEMBL1137699, “Synthesis, antibacterial and anticonvulsant evaluations of some cyclic enaminones” (Eur J Med Chem, 2009)
In brackets after ≈: the same amount, converted by molar mass. Activity calls are given as the source filed them. The calls are words filed in the database; no cut-off is given here.

Legend:
[1] = system: Staphylococcus aureus; assay: Antibacterial activity against Staphylococcus aureus ATCC 25923 after 18 hrs by NCCLS M7-A4 method; format: functional, organism-based
In short: (§1)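 Agar dilution on Mueller–Hinton agar, following NCCLS (now CLSI) guidance. Test compounds were dissolved in 80% DMSO in water and tested at 0.12 to 16. Plates were incubated at 35 °C for 18 h. The MIC was the lowest concentration giving complete growth inhibition.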

[2] = system: Staphylococcus aureus; assay: Antibacterial activity against methicillin-susceptible Staphylococcus aureus clinical isolate after 18 hrs by NCCLS M7-A4 method; format: functional
In short: (§2)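 Test compounds dissolved in 80% DMSO in water. Clinical isolates came from a MRSA reference laboratory culture collection. Final inoculum 10^7 CFU/ml, incubated 35 °C for 18 h. MIC taken as the lowest concentration completely inhibiting growth. Reference strains S. aureus ATCC 25923, S. epidermidis ATCC 12228 and E. faecalis ATCC 29212 served as test controls.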

[3] = system: Staphylococcus epidermidis; assay: Antibacterial activity against Staphylococcus epidermidis ATCC 12228 after 18 hrs by NCCLS M7-A4 method; format: functional, organism-based; in short: as §1
[4] = system: Enterococcus faecalis; assay: Antibacterial activity against Enterococcus faecalis ATCC 29212 after 18 hrs by NCCLS M7-A4 method; format: functional, organism-based; in short: as §1
[5] = system: Mus musculus; assay: Anticonvulsant activity against maximal electroshock-induced seizures in mouse at 300 mg/kg, ip; format: functional, organism-based; design: dose 300 mg/kg
[6] = system: Streptococcus pneumoniae; assay: Antibacterial activity against Streptococcus pneumoniae clinical isolate after 18 hrs by NCCLS M7-A4 method; format: functional
In short: (§3)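 Agar dilution on Mueller–Hinton agar with 5% sheep blood, per NCCLS/CLSI. Compounds were dissolved in 80% DMSO in water and tested over 0.12–16. Incubation was 35 °C for 18 h. MIC was read as the lowest concentration completely inhibiting growth. Line 4 used clinical isolates (n = 7 for H. influenzae).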

[7] = system: Escherichia coli; assay: Antibacterial activity against Escherichia coli ATCC 25922 after 18 hrs by NCCLS M7-A4 method; format: functional, organism-based
In short: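 Reference E. coli strain tested by NCCLS/CLSI agar dilution. Compounds were in 80% DMSO in water over a 0.12–16 dilution range, incubated at 35 °C for 18 h.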

[8] = system: Haemophilus influenzae; assay: Antibacterial activity against Haemophilus influenzae clinical isolate after 18 hrs by NCCLS M7-A4 method; format: functional; in short: as §3
[9] = system: Mus musculus; assay: Anticonvulsant activity against subcutaneous pentylenetetrazole-induced seizures in mouse at 300 mg/kg, ip; format: functional, organism-based; design: dose 300 mg/kg
[10] = system: Staphylococcus; assay: Antibacterial activity against methicillin-sensitive coagulase-negative Staphylococcus clinical isolate after 18 hrs by NCCLS M7-A4 method; format: functional; in short: as §2
[11] = system: Haemophilus influenzae; assay: Antibacterial activity against Haemophilus influenzae ATCC 49247 after 18 hrs by NCCLS M7-A4 method; format: functional, organism-based; in short: as §3
[12] = system: Enterococcus; assay: Antibacterial activity against vancomycin-sensitive Enterococcus clinical isolate after 18 hrs by NCCLS M7-A4 method; format: functional; in short: as §2
[13] = system: Staphylococcus; assay: Antibacterial activity against methicillin-resistant coagulase-negative Staphylococcus clinical isolate after 18 hrs by NCCLS M7-A4 method; format: functional; in short: as §2
[14] = system: Enterococcus; assay: Antibacterial activity against vancomycin-resistant Enterococcus clinical isolate after 18 hrs by NCCLS M7-A4 method; format: functional; in short: as §2
[15] = system: Staphylococcus aureus; assay: Antibacterial activity against methicillin-resistant Staphylococcus aureus clinical isolate after 18 hrs by NCCLS M7-A4 method; format: functional; in short: as §2
[16] = system: Mus musculus; assay: Anticonvulsant activity against maximal electroshock-induced seizures in mouse at >100 to 300 mg/kg, ip; format: functional, organism-based; design: dose 300 mg/kg
[17] = system: Mus musculus; assay: Anticonvulsant activity against subcutaneous pentylenetetrazole-induced seizures in mouse at >100 to 300 mg/kg, ip; format: functional, organism-based; design: dose 300 mg/kg

| SMILES | Activity [5] | Activity [9] | also measured |
| --- | --- | --- | --- |
| CCOC(=O)C1C(=O)C=C(Nc2ccc(N3CCOCC3)c(F)c2)CC1c1ccccc1 (centres undefined) | inactive | inactive | Activity [1]: inactive; MIC [2]: > 16 µg/mL; Activity [3]: inactive; Activity [4]: inactive; MIC [6]: > 16 µg/mL; Activity [7]: inactive; MIC [8]: > 16 µg/mL; MIC [10]: > 16 µg/mL; Activity [11]: inactive; MIC [12]: > 16 µg/mL |
| COC(=O)C1C(=O)C=C(NC[C@H]2CN(c3ccc(N4CCOCC4)c(F)c3)C(=O)O2)CC1C (some centres undefined) | inactive | inactive | Activity [1]: inactive; MIC [2]: > 16 µg/mL; Activity [3]: inactive; Activity [4]: inactive; MIC [6]: > 16 µg/mL; Activity [7]: inactive; MIC [8]: > 16 µg/mL; MIC [10]: > 16 µg/mL; Activity [11]: inactive; MIC [12]: > 16 µg/mL |
| CCOC(=O)C1C(=O)C=C(Nc2ccc([N+](=O)[O-])cc2)CC1c1ccccc1 (centres undefined) | inactive | inactive |  |
| COC(=O)C1C(=O)C=C(N2CCCC2)CC1c1ccccc1 (centres undefined) | inactive | inactive |  |
| CCOC(=O)C1C(=O)C=C(Nc2ccc(Br)cc2)CC1c1ccccc1 (centres undefined) | inactive | inactive |  |
| CCOC(=O)C1C(=O)C=C(Nc2ccc(N3CCN(C(=O)OC(C)(C)C)CC3)c(F)c2)CC1c1ccccc1 (centres undefined) | inactive | inactive |  |
| CC(=O)NC[C@H]1CN(c2ccc(N3CCOCC3)c(F)c2)C(=O)O1 [LINEZOLID] |  |  | Activity [1]: inactive; Activity [3]: inactive; MIC [13]: 0.5 µg/mL (≈ 1.48 µM); Activity [4]: inactive; Activity [7]: inactive; MIC [8]: 8 µg/mL (≈ 23.7 µM); MIC [14]: 1 µg/mL (≈ 2.96 µM); MIC [15]: 0.5 µg/mL (≈ 1.48 µM); MIC [10]: 0.5 µg/mL (≈ 1.48 µM); Activity [11]: inactive; MIC [12]: 1 µg/mL (≈ 2.96 µM) |
| COC(=O)C1C(=O)C=C(Nc2ccc(N3CCN(C(=O)OC(C)(C)C)CC3)c(F)c2)CC1c1ccccc1 (centres undefined) | inactive | inactive |  |
| COC(=O)C1C(=O)C=C(N2CCN(c3ccc([N+](=O)[O-])cc3F)CC2)CC1c1ccccc1 (centres undefined) | inactive | inactive |  |
| CCOC(=O)C1C(=O)C=C(N2CCCC2)CC1c1ccccc1 (centres undefined) |  |  | Activity [16]: Active |
| COC(=O)C1C(=O)C=C(Nc2ccc(F)cc2)CC1c1ccccc1 (centres undefined) | inactive | inactive |  |
| CCOC(=O)C1C(=O)C=C(NCCCCc2ccccc2)CC1c1ccccc1 (centres undefined) | inactive | inactive |  |
| CCOC(=O)C1C(=O)C=C(N(CC)CC)CC1c1ccccc1 (centres undefined) | inactive | inactive |  |
| CCOC(=O)C1C(=O)C=C(Nc2ccc(Cl)cn2)CC1c1ccccc1 (centres undefined) | inactive | inactive |  |
| CCOC(=O)C1C(=O)C=C(Nc2ccc(O)cc2)CC1c1ccccc1 (centres undefined) | inactive | inactive |  |
| COC(=O)C1C(=O)C=C(Nc2ccc(Cl)cn2)CC1c1ccccc1 (centres undefined) | inactive | inactive |  |
| COC(=O)C1C(=O)C=C(Nc2ccccc2)CC1c1ccccc1 (centres undefined) |  |  | Activity [17]: Active |
| CCOC(=O)C1C(=O)C=C(N2CCOCC2)CC1c1ccccc1 (centres undefined) | inactive | inactive |  |
| COC(=O)C1C(=O)C=C(NCCCCc2ccccc2)CC1c1ccccc1 (centres undefined) | inactive | inactive |  |
| COC(=O)C1C(=O)C=C(Nc2ccc(N3CCOCC3)c(F)c2)CC1c1ccccc1 (centres undefined) | inactive | inactive |  |
| CCOC(=O)C1C(=O)C=C(N2CCN(c3ccc([N+](=O)[O-])cc3F)CC2)CC1C (centres undefined) | inactive | inactive |  |
